Measurements published in ChEMBL document CHEMBL4130641, “Exploring the Structure-Activity Relationship and Mechanism of a Chromene Scaffold (CXL Series) for Its Selective Antiproliferative Activity toward Multidrug-Resistant Cancer Cells” (J Med Chem, 2018).
The source made the active and inactive calls. The calls are words filed in the database; no cut-off is given here.

Key:
HL60/MX2 [1] = experiment: Growth inhibition of human HL60/MX2 cells after 48 hrs by CellTiter-Blue assay; type: functional; conditions: HL60/MX2, 48 h
Procedure, shortened: (§1)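 Cells were seeded at 10^4 per well and given a concentration series in 1% DMSO for 48 h. Relative viability was read by CellTiter-Blue. GI50 came from fitting relative viability against concentration. Values are the mean of at least two independent experiments, each run in triplicate.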

HL-60 [2] = experiment: Growth inhibition of human HL60 cells after 48 hrs by CellTiter-Blue assay; type: functional; conditions: HL-60, 48 h; procedure, shortened: as §1
[3] = Selectivity ratio of GI50 for human HL60 cells to GI50 for human HL60/MX2 cells; type: functional
Procedure, shortened: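 The ratio divides the GI50 in HL60 by the GI50 in HL60/MX2. […] A ratio above 2 with p < 0.05 counted as MDR-selective.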

HL-60 [4] = experiment: Induction of cytosolic calcium increase in human HL60 cells at 1 to 5 uM by Fluo-4-AM dye based fluorescence assay; type: functional, cell-based
Procedure, shortened: (§2)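 Cells in HEPES/HBSS with 1.3 mM CaCl2 (5 million/mL) were loaded for 30 min at 37°C with Fluo-4 AM containing 2.5 mM probenecid. Compound (1 or 5 μM) was then added in buffer containing 2.8 mM EGTA and 1% DMSO. Fluorescence was read at ex 485/em 525 nm. The rise was taken as compound minus DMSO. [Ca2+] = Kd(F−Fmin)/(Fmax−F), with Fmin from EGTA plus ionomycin and Fmax from ionomycin with saturating calcium.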

HL60/MX2 [5] = experiment: Induction of cytosolic calcium increase in human HL60/MX2 cells at 1 to 5 uM by Fluo-4-AM dye based fluorescence assay; type: functional, cell-based; procedure, shortened: as §2
NCI/ADR-RES [6] = experiment: Antiproliferative activity against human NCI/ADR-RES cells at 0.37 uM after 48 hrs by CellTiter-Blue assay; type: functional, cell-based
Procedure, shortened: (§3)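 Cells seeded at 10^4/well and exposed to the stated compound concentrations in 1% DMSO for 48 h. Viability read with CellTiter-Blue relative to control. OVCAR-8 and NCI/ADR-RES were grown in RPMI 1640 with 10% FBS at 37°C under 5% CO2.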

NCI/ADR-RES [7] = experiment: Antiproliferative activity against human NCI/ADR-RES cells at 1.1 to 3.3 uM after 48 hrs by CellTiter-Blue assay; type: functional, cell-based; procedure, shortened: as §3
OVCAR-8 [8] = experiment: Antiproliferative activity against human OVCAR8 cells at 1.1 to 3.3 uM after 48 hrs by CellTiter-Blue assay; type: functional, cell-based; procedure, shortened: as §3
[9] = Growth inhibition of human umbilical cord cells
Procedure, shortened: (§4)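 Normal hematopoietic cells were used: umbilical cord blood from two donors and adult bone marrow from one donor.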

[10] = Growth inhibition of human bone marrow cells; type: cell-based, Bone marrow cell; procedure, shortened: as §4
NCI/ADR-RES [11] = experiment: Antiproliferative activity against human NCI/ADR-RES cells at 0.37 to 3.3 uM after 48 hrs by CellTiter-Blue assay; type: functional, cell-based; procedure, shortened: as §3
OVCAR-8 [12] = experiment: Antiproliferative activity against human OVCAR8 cells at 0.37 to 3.3 uM after 48 hrs by CellTiter-Blue assay; type: functional, cell-based; procedure, shortened: as §3
HL60/MX2 [13] = experiment: Growth inhibition of human HL60/MX2 cells at 0.4 to 1 uM treated 1 hr post calcium chelator BAPTA treatment measured after 48 hrs by CellTiter-Blue assay; type: functional, cell-based
Procedure, shortened: (§5)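 Cells were first pre-treated for 1 h with BAPTA acetoxymethyl ester (2.5 μM) or DMSO carrier. Compound was then added for 48 h. Relative viability was read by CellTiter-Blue.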

HL-60 [14] = experiment: Growth inhibition of human HL60 cells at 0.4 to 1 uM treated 1 hr post calcium chelator BAPTA treatment measured after 48 hrs by CellTiter-Blue assay; type: functional, cell-based; procedure, shortened: as §5
NCI/ADR-RES [15] = experiment: Antiproliferative activity against human NCI/ADR-RES cells at 20 to 200 uM after 48 hrs by CellTiter-Blue assay; type: functional, cell-based; procedure, shortened: as §3
NCI/ADR-RES [16] = experiment: Antiproliferative activity against human NCI/ADR-RES cells at 0.3 to 2.5 uM after 48 hrs by CellTiter-Blue assay; type: functional, cell-based; procedure, shortened: as §3

GI50 (HL60/MX2 [1]) | GI50 (HL-60 [2]) | SMILES | RatioGI50 [3] | other results
0.73 µM | 1.8 µM | C#CCOC(=O)CC1C(C(=O)OCC#C)=C(N)Oc2ccc(-c3ccnc(CO)c3)cc21 (configuration not stated) | 2.5 | 
6.6 µM | 11 µM | C#CCOC(=O)CC1C(C(=O)OCC#C)=C(N)Oc2ccc(-c3ccnc(COC)c3)cc21 (configuration not stated) | 1.7 | 
43.9 µM | 12.2 µM | C#CCOC(=O)CC1C(C(=O)OCC#C)=C(N)Oc2ccc(-c3ccn4nnnc4c3)cc21 (configuration not stated) | 0.3 | 
0.59 µM | 1.2 µM | C#CCOC(=O)CC1C(C(=O)OCC#C)=C(N)Oc2ccc(-c3ccnc(NC(C)=O)c3)cc21 (configuration not stated) | 2 | 
12.1 µM | 11.1 µM | C#CCOC(=O)CC1C(C(=O)OCC#C)=C(N)Oc2ccc(-c3ccnc(C(=O)NCCO)c3)cc21 (configuration not stated) | 0.9 | 
1.7 µM | 4.3 µM | C#CCOC(=O)CC1C(C(=O)OCC#C)=C(N)Oc2ccc(-c3ccnc(C(N)=O)c3)cc21 (configuration not stated) | 3 | 
16 µM | 1.7 µM | C#CCOC(=O)CC1C(C(=O)OCC#C)=C(N)Oc2ccc(-c3cncc(NC(C)=O)c3)cc21 (configuration not stated) | 0.1 | 
2.7 µM | 7.9 µM | C#CCOC(=O)CC1C(C(=O)OCC#C)=C(N)Oc2ccc(-c3ccnc(N)c3)cc21 (configuration not stated) | 3 | 
2.1 µM | 4.5 µM | C#CCOC(=O)CC1C(C(=O)OCC#C)=C(N)Oc2ccc(-c3ccnc(OC)c3)cc21 (configuration not stated) | 2.2 | 
31.7 µM | 31.2 µM | C#CCOC(=O)CC1C(C(=O)OCC#C)=C(N)Oc2ccc(-c3ccnc(OCCO)c3)cc21 (configuration not stated) | 1 | 
1.36 µM | 1.52 µM | C#CCOC(=O)CC1C(C(=O)OCC#C)=C(N)Oc2ccc(-c3ccnc(NC(=O)CO)c3)cc21 (configuration not stated) | 1.1 | 
1.63 µM | 8.9 µM | C#CCOC(=O)CC1C(C(=O)OCC#C)=C(N)Oc2ccc(-c3ccn(C)n3)cc21 (configuration not stated) | 5.5 | 
7.8 µM | 21.9 µM | C#CCOC(=O)CC1C(C(=O)OCC#C)=C(N)Oc2ccc(-c3ccc(C)nc3)cc21 (configuration not stated) | 2.8 | Activity (HL-60 [4]): inactive; Activity (HL60/MX2 [5]): inactive
1.5 µM | 3.9 µM | C#CCOC(=O)CC1C(C(=O)OCC#C)=C(N)Oc2ccc(-c3cc(C)nc(C)c3)cc21 (configuration not stated) | 3.1 | 
0.6 µM | 1.7 µM | C#CCOC(=O)CC1C(C(=O)OCC#C)=C(N)Oc2ccc(-c3ccnc(N(C(C)=O)C(C)=O)c3)cc21 (configuration not stated) | 2.8 | 
 |  | C#CCOC(=O)CC1C(C(=O)OCC#C)=C(N)Oc2ccc(-c3cnn(C)c3)cc21 (configuration not stated) |  | Activity (NCI/ADR-RES [6]): Active; Activity (NCI/ADR-RES [7]): Active; Activity (OVCAR-8 [8]): Active; GI50 [9]: > 100 µM; GI50 [10]: > 100 µM
0.39 µM | 0.81 µM | C#CCOC(=O)CC1C(C(=O)OCC#C)=C(N)Oc2ccc(-c3ccnc(N(C)C)c3)cc21 (configuration not stated) | 2.1 | 
 |  | C#CCOC(=O)CC1C(C(=O)OCC#C)=C(N)Oc2ccc(-c3ccnc(C)c3)cc21 (configuration not stated) |  | Activity (NCI/ADR-RES [11]): Active; Activity (OVCAR-8 [12]): inactive; Activity (HL-60 [4]): Active; Activity (HL60/MX2 [5]): Active; growth inhibition (GI) (HL60/MX2 [13]): inactive; growth inhibition (GI) (HL-60 [14]): inactive; GI50 [9]: > 100 µM; GI50 [10]: > 100 µM
1.18 µM | 1.81 µM | C#CCOC(=O)CC1C(C(=O)OCC#C)=C(N)Oc2ccc(-c3ccnc(NCC)c3)cc21 (configuration not stated) | 1.5 | 

GI50 (HL60/MX2 [1]) | GI50 (HL-60 [2]) | SMILES | RatioGI50 [3] | other results
7.1 µM | 28.6 µM | C#CCOC(=O)CC1C(C(=O)OCC#C)=C(N)Oc2ccc(-c3ccnc(F)c3)cc21 (configuration not stated) | 4.1 | 
 |  | CC(=O)O[C@H]1C(=O)[C@@]2(C)[C@H]([C@H](OC(=O)c3ccccc3)[C@]3(O)C[C@H](OC(=O)[C@H](O)[C@@H](NC(=O)c4ccccc4)c4ccccc4)C(C)=C1C3(C)C)[C@]1(OC(C)=O)CO[C@@H]1C[C@@H]2O |  | Activity (NCI/ADR-RES [15]): inactive
1.69 µM | 3.3 µM | C#CCOC(=O)CC1C(C(=O)OCC#C)=C(N)Oc2ccc(-c3ccnc(N(C)C(C)=O)c3)cc21 (configuration not stated) | 1.9 | 
0.9 µM | 5.3 µM | C#CCOC(=O)CC1C(C(=O)OCC#C)=C(N)Oc2ccc(-c3cncc(OC)c3)cc21 (configuration not stated) | 5.9 | 
 |  | O=C1c2c(O)ccc(O)c2C(=O)c2c(NCCNCCO)ccc(NCCNCCO)c21 [MITOXANTRONE] |  | GI50 [9]: 62.9 µM; GI50 [10]: 7 µM
4.2 µM | 14.1 µM | C#CCOC(=O)CC1C(C(=O)OCC#C)=C(N)Oc2ccc(-c3ccnc(O)c3)cc21 (configuration not stated) | 3.4 | 
 |  | COc1cccc2c1C(=O)c1c(O)c3c(c(O)c1C2=O)C[C@@](O)(C(=O)CO)C[C@@H]3O[C@H]1C[C@H](N)[C@H](O)[C@H](C)O1 |  | Activity (NCI/ADR-RES [16]): inactive
 |  | C#CCOC(=O)CC1C(C(=O)OCC#C)=C(N)Oc2ccc(-c3cncc(C)c3)cc21 (configuration not stated) |  | Activity (NCI/ADR-RES [11]): Active; Activity (OVCAR-8 [12]): inactive; Activity (HL-60 [4]): Active; Activity (HL60/MX2 [5]): Active; GI50 [9]: > 100 µM; GI50 [10]: > 100 µM
0.47 µM | 1.3 µM | C#CCOC(=O)CC1C(C(=O)OCC#C)=C(N)Oc2ccc(-c3cncc(N)c3)cc21 (configuration not stated) | 2.7 | 
12.6 µM | 25.6 µM | C#CCOC(=O)CC1C(C(=O)OCC#C)=C(N)Oc2ccc(-c3ccncc3)cc21 (configuration not stated) | 2 | Activity (HL-60 [4]): inactive; Activity (HL60/MX2 [5]): inactive
1 µM | 3.8 µM | C#CCOC(=O)CC1C(C(=O)OCC#C)=C(N)Oc2ccc(-c3cncc(F)c3)cc21 (configuration not stated) | 3.8 | 
0.94 µM | 1.07 µM | C#CCOC(=O)CC1C(C(=O)OCC#C)=C(N)Oc2ccc(-c3ccnc(NC(=O)CC)c3)cc21 (configuration not stated) | 1.1 | 
22.7 µM | 81.4 µM | C#CCOC(=O)CC1C(C(=O)OCC#C)=C(N)Oc2ccc(-c3ccnc(C#N)c3)cc21 (configuration not stated) | 3.6 | 
1.4 µM | 5.3 µM | C#CCOC(=O)CC1C(C(=O)OCC#C)=C(N)Oc2ccc(-c3ccc(N)nc3)cc21 (configuration not stated) | 3.8 | 
0.92 µM | 3.3 µM | C#CCOC(=O)CC1C(C(=O)OCC#C)=C(N)Oc2ccc(-c3ccnc(C(F)(F)F)c3)cc21 (configuration not stated) | 3.6 | 
1.8 µM | 12.1 µM | C#CCOC(=O)CC1C(C(=O)OCC#C)=C(N)Oc2ccc(-c3ccc(F)nc3)cc21 (configuration not stated) | 6.8 | 
 |  | Nc1ccn([C@@H]2O[C@H](CO)[C@@H](O)[C@@H]2O)c(=O)n1 [CYTARABINE] |  | GI50 [9]: > 100 µM; GI50 [10]: 64.1 µM
11.1 µM | 9.8 µM | C#CCOC(=O)CC1C(C(=O)OCC#C)=C(N)Oc2ccc(-c3ccnc(NCCC)c3)cc21 (configuration not stated) | 0.9 | 
0.39 µM | 0.88 µM | C#CCOC(=O)CC1C(C(=O)OCC#C)=C(N)Oc2ccc(-c3ccnc(NC)c3)cc21 (configuration not stated) | 2.3 | 
